Among the data in ChEMBL document CHEMBL3098020, “Synthesis and biological evaluation of novel 2-amino-3-aroyl-4-neopentyl-5-substituted thiophene derivatives as allosteric enhancers of the A₁ adenosine receptor” (Bioorg Med Chem, 2014) are inhibition and fold change (FC) values, retold here.

Experiment [1] addresses T1, Adenosine receptor A1 (Homo sapiens) (UniProt P30542).
T1 sequence (whole entry): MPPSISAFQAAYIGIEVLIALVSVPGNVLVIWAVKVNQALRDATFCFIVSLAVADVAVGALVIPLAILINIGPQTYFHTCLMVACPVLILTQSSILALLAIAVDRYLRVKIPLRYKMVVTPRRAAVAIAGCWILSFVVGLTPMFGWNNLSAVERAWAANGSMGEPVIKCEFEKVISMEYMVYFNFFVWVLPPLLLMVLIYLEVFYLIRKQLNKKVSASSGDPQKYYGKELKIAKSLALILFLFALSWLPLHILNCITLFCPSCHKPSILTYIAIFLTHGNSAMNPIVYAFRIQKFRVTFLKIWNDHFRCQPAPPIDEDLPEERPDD
Kind of experiment: Allosteric enhancement of human adenosine A1 receptor expressed in CHO cells assessed as inhibition of forskolin-stimulated cAMP production at 100 nM preincubated for 10 mins followed by forskolin challenge measured after 5 mins by scintillation counting analysis in presence of CCPA relative to control. The format is functional, cell-based. The method, boiled down:
(§1)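 hA1-CHO cells (10⁶ cells/mL) in phosphate buffer with adenosine deaminase 1.0 IU/mL and Ro 20-1724 0.5 mM, preincubated 10 min at 37 °C. Compound added for 10 min, alone or at 100 nM with CCPA 1 pM. Forskolin 1 µM added for 5 min, stopped with cold 6% TCA. cAMP measured by [³H]-cAMP competition protein-binding assay; percent inhibition versus control; three experiments.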
Background: Changes in cAMP serve as a functional read-out for many G protein-coupled receptors.

The target of experiment [2] is T1, Adenosine receptor A1 (Homo sapiens). Kind of experiment: Potentiation of [3H]CCPA binding to human adenosine A1 receptor expressed in CHO cell membranes at 10 uM after 90 mins relative to [3H]CCPA-treated control.
Experiment [3] has the same target. The experiment can be described thus: Allosteric enhancement of human adenosine A1 receptor expressed in CHO cells assessed as inhibition of forskolin-stimulated cAMP production at 10 uM preincubated for 10 mins followed by forskolin challenge measured after 5 mins by scintillation counting analysis relative to control. The format is functional, cell-based. The procedure, abridged:
as §1

In experiment [4] the target is Adenosine receptor A2a (Homo sapiens) (UniProt P29274). The experiment can be described thus: Displacement of [3H]-ZM241385 from human adenosine A2A receptor expressed in CHO cell membranes at 10 uM by scintillation counting analysis relative to control. The procedure, abridged: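 A2A-expressing CHO membranes, pretreated with adenosine deaminase, in 50 mM Tris-HCl, 10 mM MgCl₂ pH 7.4 with 1 nM [³H]ZM 241385. Incubated 60 min at 4 °C. Compound 10 µM in 1% DMSO final. Filtration and scintillation counting; percent inhibition of specific binding.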
(In general: In a radioligand displacement assay an active substance lowers the binding of a labelled ligand.)

For experiment [5], the target named is T1, Adenosine receptor A1 (Homo sapiens). The experiment can be described thus: Displacement of [3H]-DPCPX from human adenosine A1 receptor expressed in CHO cell membranes at 10 uM by scintillation counting analysis relative to control. The procedure, abridged: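 hA1-CHO membranes, pretreated with adenosine deaminase, in 50 mM Tris-HCl pH 7.4 with 1 nM [³H]DPCPX. Incubated 120 min at 25 °C. Compound 10 µM added from 100-fold DMSO stock, 1% DMSO final. Bound ligand collected on glass-fibre filters and counted by scintillation; percent inhibition of specific binding.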

The target is the same in experiment [6]. Kind of experiment: Potentiation of CCPA-induced displacement of [3H]-DPCPX from human adenosine A1 receptor expressed in CHO cell membranes at 10 uM after 90 mins relative to CCPA-treated control. The procedure, abridged:
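CCPA (0.01 nM–1 µM) competition against [³H]DPCPX in hA1-CHO membranes, with or without compound at 10 µM. Nonspecific binding defined with 1 µM DPCPX. Ki calculated from IC50 by the Cheng-Prusoff equation; CCPA Ki shift given as fold change; three experiments.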

Experiment [7] deals with T2, Adenosine receptor A3 (Homo sapiens) (UniProt P0DMS8).
T2 sequence (whole entry): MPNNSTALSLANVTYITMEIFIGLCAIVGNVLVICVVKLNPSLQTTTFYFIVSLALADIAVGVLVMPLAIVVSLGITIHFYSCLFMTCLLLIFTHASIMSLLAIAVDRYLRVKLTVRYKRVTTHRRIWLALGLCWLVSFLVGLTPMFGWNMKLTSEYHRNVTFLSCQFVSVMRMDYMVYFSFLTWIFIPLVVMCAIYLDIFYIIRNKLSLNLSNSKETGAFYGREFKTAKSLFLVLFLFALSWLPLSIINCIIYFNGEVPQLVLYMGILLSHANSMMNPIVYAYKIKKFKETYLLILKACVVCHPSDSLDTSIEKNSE
Kind of experiment: Displacement of [3H]-MRE-3008-F20 from human adenosine A3 receptor expressed in CHO cell membranes at 10 uM by scintillation counting analysis relative to control. The procedure, abridged:
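A3-expressing CHO membranes in 50 mM Tris-HCl, 10 mM MgCl₂, 1 mM EDTA pH 7.4 with 2 nM [³H]MRE-3008-F20. Incubated 120 min at 4 °C. Compound 10 µM in 1% DMSO final. Filtration and scintillation counting; percent inhibition of specific binding.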

Chain of Adenosine receptor A2a (Homo sapiens) (P29274 whole entry): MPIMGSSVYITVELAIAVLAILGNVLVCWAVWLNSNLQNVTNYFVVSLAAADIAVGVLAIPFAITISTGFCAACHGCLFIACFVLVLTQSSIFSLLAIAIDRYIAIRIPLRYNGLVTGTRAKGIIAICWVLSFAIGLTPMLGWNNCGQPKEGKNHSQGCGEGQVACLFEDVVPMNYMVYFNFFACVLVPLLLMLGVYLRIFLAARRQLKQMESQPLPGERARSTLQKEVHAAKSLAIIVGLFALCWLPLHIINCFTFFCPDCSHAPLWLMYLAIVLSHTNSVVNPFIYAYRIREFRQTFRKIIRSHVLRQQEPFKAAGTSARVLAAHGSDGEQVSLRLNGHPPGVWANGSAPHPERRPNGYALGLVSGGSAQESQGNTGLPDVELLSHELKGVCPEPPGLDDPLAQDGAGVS

For the molecule `CC(C)c1ccc(-c2sc(N)c(C(=O)c3ccc(Cl)cc3)c2CC(C)(C)C)cc1`, the inhibition is 58% in experiment [1]; 56% in experiment [3]; 1% in experiment [4]; 1% in experiment [5]; 1% in experiment [7]. The figures for the fold change (FC) in experiment [2] and in experiment [6] were 5.6 and 4.1, respectively.

Regarding `Cc1ccccc1-c1sc(N)c(C(=O)c2ccc(Cl)cc2)c1CC(C)(C)C`, the inhibition in experiment [1] amounted to 49%; in experiment [3], 47%; in experiment [4], 1%; in experiment [5], 1%; in experiment [7] it was 1%. In addition, the fold change (FC) in experiment [2] turned out to be 4.1; in experiment [6], 2.7.

In the case of `COc1cccc(-c2sc(N)c(C(=O)c3ccc(Cl)cc3)c2CC(C)(C)C)c1`, the inhibition in experiment [1] worked out at 57%; in experiment [3] it was 55%; in experiment [4], 2%; in experiment [5], 1%; in experiment [7] it was 1%. Also, the fold change (FC) in experiment [2] was determined as 6.3; in experiment [6], 5.8.

On to `COc1ccc(-c2sc(N)c(C(=O)c3cccc(Cl)c3)c2CC(C)(C)C)cc1`, for which the inhibition in experiment [1] stood at 56%; in experiment [3] it was 53%; in experiment [4], 1%; in experiment [5] it was 1%; in experiment [7], 2%. Moreover, the fold change (FC) in experiment [2] is 6; in experiment [6], 3.7.

On to `CC(C)(C)Cc1c(-c2ccccc2)sc(N)c1C(=O)c1cccc(Cl)c1`, for which the inhibition in experiment [1] amounted to 57%; in experiment [3], 59%; in experiment [4], 4%; in experiment [5] it was 2%; in experiment [7], 5%. The fold change (FC) is 6.3 in experiment [2] and 3.1 in experiment [6].

As to `CC(C)(C)Cc1c(-c2cccnc2)sc(N)c1C(=O)c1ccc(Cl)cc1`, the inhibition amounted to 41% in experiment [1]; 37% in experiment [3]; 1% in experiment [4]; 1% in experiment [5]; 1% in experiment [7]. The figures for the fold change (FC) in experiment [2] and in experiment [6] were 3.7 and 2.2, respectively.

Take `CC(C)(C)c1csc(N)c1C(=O)c1ccc(Cl)cc1`: the inhibition stood at 18% in experiment [1]; 11% in experiment [3]; 1% in experiment [4]; 1% in experiment [5]; 1% in experiment [7]. Moreover, the fold change (FC) was 1.3 in experiment [2] and 1.6 in experiment [6].

Consider `COc1ccc(-c2sc(N)c(C(=O)c3cccc(C(F)(F)F)c3)c2CC(C)(C)C)cc1`, for which the inhibition was determined as 46% in experiment [1]; 44% in experiment [3]; 1% in experiment [4]; 2% in experiment [5]; 1% in experiment [7]. For the same molecule, the values for the fold change (FC) in experiment [2] and in experiment [6] were 4 and 1.8, respectively.

In the case of `COc1ccc(-c2sc(N)c(C(=O)c3ccc(Cl)cc3)c2CC(C)(C)C)cc1`, the inhibition in experiment [1] was found to be 43%; in experiment [3], 44%; in experiment [4], 1%; in experiment [5], 1%; in experiment [7], 2%. The fold change (FC) is 6.1 in experiment [2] and 4.3 in experiment [6].

In the case of `CC(C)(C)Cc1c(-c2ccncc2)sc(N)c1C(=O)c1ccc(Cl)cc1`, the inhibition stood at 46% in experiment [1]; 42% in experiment [3]; 1% in experiment [4]; 1% in experiment [5]; 6% in experiment [7]. In addition, the figures for the fold change (FC) in experiment [2] and in experiment [6] were 4 and 2.8, respectively.

Take `COCCOc1ccc(-c2sc(N)c(C(=O)c3ccc(Cl)cc3)c2CC(C)(C)C)cc1`: the inhibition amounted to 55% in experiment [1]; 53% in experiment [3]; 1% in experiment [4]; 1% in experiment [5]; 1% in experiment [7]. The fold change (FC) in experiment [2] was 5.5; in experiment [6], 3.3.

Take `CC(C)(C)Cc1c(-c2ccc(Cl)cc2)sc(N)c1C(=O)c1ccc(Cl)cc1`: the inhibition was 58% in experiment [1]; 57% in experiment [3]; 1% in experiment [4]; 1% in experiment [5]; 1% in experiment [7]. Moreover, the fold change (FC) in experiment [2] amounted to 5.8; in experiment [6], 4.

`CC(C)(C)Cc1c(-c2ccccc2)sc(N)c1C(=O)c1ccccc1Cl`: the inhibition in experiment [1] stood at 41%; in experiment [3], 38%; in experiment [4], 1%; in experiment [5], 1%; in experiment [7] it was 1%. The fold change (FC) turned out to be 5.4 in experiment [2] and 3.9 in experiment [6].

`CC(C)(C)Cc1c(-c2ccoc2)sc(N)c1C(=O)c1ccc(Cl)cc1`: the inhibition came out at 56% in experiment [1]; 55% in experiment [3]; 1% in experiment [4]; 1% in experiment [5]; 1% in experiment [7]. For the same molecule, the fold change (FC) in experiment [2] is 5.6; in experiment [6], 3.1.

Take `CC(C)(C)Cc1c(-c2cc(F)ccc2F)sc(N)c1C(=O)c1ccc(Cl)cc1`: the inhibition in experiment [1] worked out at 45%; in experiment [3], 46%; in experiment [4] it was 1%; in experiment [5] it was 3%; in experiment [7] it was 1%. The fold change (FC) in experiment [2] is 5.3; in experiment [6], 3.4.

In the case of `CC(C)(C)Cc1c(-c2ccsc2)sc(N)c1C(=O)c1ccc(Cl)cc1`, the inhibition in experiment [1] worked out at 67%; in experiment [3], 62%; in experiment [4], 1%; in experiment [5], 2%; in experiment [7], 4%. Also, the values for the fold change (FC) in experiment [2] and in experiment [6] were 6.4 and 4.7, respectively.

In the case of `CC(C)(C)Cc1c(-c2ccccc2)sc(N)c1C(=O)c1ccc(Cl)cc1Cl`, the inhibition was 55% in experiment [1]; 52% in experiment [3]; 1% in experiment [4]; 1% in experiment [5]; 1% in experiment [7]. The fold change (FC) in experiment [2] turned out to be 6.8; in experiment [6], 4.4.

In general, inhibition refers to the share of the control response that was lost under treatment.
